4 compounds from ChEMBL document CHEMBL3232803, “Optimization of potency and pharmacokinetic properties of tetrahydroisoquinoline transient receptor potential melastatin 8 (TRPM8) antagonists” (J Med Chem, 2014) can be followed below.

Holding throughout (type): ADME, organism-based
Data set [1] is described as follows: Oral bioavailability in Sprague-Dawley rat. Conditions: in vivo. In outline:
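Male Sprague−Dawley rats, n = 3 per group. Iv arm: fed animals, 2 mg/kg in DMSO. Oral arm: fasted animals, 5 or 10 mg/kg by gavage as a suspension in 5% Tween 80/Oraplus. Plasma sampled to 16 h, measured by LC-MS/MS, analysed noncompartmentally.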

The nature of data set [2]: AUC (0 to infinity) in Sprague-Dawley rat at 5 mg/kg, po by LC-MS/MS analysis. Conditions: plasma. Details: time infinity, dose 5 mg/kg, route oral. The procedure, abridged: (§1)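 Fasted male Sprague−Dawley rats (n = 3) given oral gavage as a suspension in 5% Tween 80/Oraplus. Blood sampled up to 16 h post dose, plasma prepared by centrifugation and assayed by LC-MS/MS. Total plasma concentration-time data analysed by noncompartmental methods.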

The nature of data set [3]: Cmax in Sprague-Dawley rat at 5 mg/kg, po by LC-MS/MS analysis. Details: dose 5 mg/kg, route oral. Particulars: in vivo. In outline:
as §1

The nature of data set [4]: Volume of distribution at steady state in Sprague-Dawley rat at 2 mg/kg, iv by LC-MS/MS analysis. Conditions: in vivo, read-out: Vdss. Details: dose 2 mg/kg, route intravenous. The procedure, abridged:
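Fed male Sprague−Dawley rats (n = 3) dosed iv at 2 mg/kg in DMSO. Plasma sampled up to 16 h, quantified by LC-MS/MS. Noncompartmental analysis of total plasma concentration-time data.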

The nature of data set [5]: Oral bioavailability in Sprague-Dawley rat at 5 mg/kg by LC-MS/MS analysis. Particulars: in vivo. The procedure, abridged:
as §1

The nature of data set [6]: Tmax in Sprague-Dawley rat at 5 mg/kg, po by LC-MS/MS analysis. Details: dose 5 mg/kg, route oral. Conditions: in vivo. In outline: as §1
The nature of data set [7]: Plasma concentration in unilateral cartoid artery cannulated Sprague-Dawley rat model at 3 mg/kg, po after […]. Details: dose 3 mg/kg, route oral.

As usually defined, the bioavailability is the share of a dose that reaches the circulation, judged against a reference dose that is usually intravenous. A lower bioavailability goes with poor availability. As for `N#Cc1ccc(NC(=O)N2CCc3cccnc3[C@H]2c2ccc(C(F)(F)F)cc2)cc1`, in data set [1], the bioavailability is 70%.
Broadly, the AUC(0-inf) is total exposure, with the tail of the curve extrapolated. High values mean high exposure, low ones low exposure. As usually defined, the Cmax is the highest concentration seen after dosing. In the case of `C[C@H](NC(=O)N1CCc2cccnc2[C@H]1c1ccc(C(F)(F)F)cc1)C(F)(F)F`, in data set [2], the AUC(0-inf) turned out to be 12 µM·h. Further, in data set [3], the highest level (Cmax) was 1580 nM. In addition, the Vd in data set [4] is 2.7 L/kg.
As to `C[C@H](NC(=O)N1CCc2ccccc2[C@H]1c1ccc(C(F)(F)F)c(F)c1)C(F)(F)F`, the area under the curve AUC(0-inf) in data set [2] is 12.1 µM·h. The same compound came in with a Cmax in data set [3] of 1670 nM. Further, the Vd in data set [4] worked out at 3 L/kg. In addition, the bioavailability in data set [5] was 67%.
In general, Tmax refers to the time from dosing to the highest level. As to `C[C@H](NC(=O)N1CCc2cccnc2[C@H]1c1ccc(C(F)(F)F)c(F)c1)C(F)(F)F`, the AUC(0-inf) in data set [2] worked out at 71.9 µM·h. Further, in data set [6], the time of peak concentration (Tmax) came to 5.3 h. In data set [3], the peak level (Cmax) was 3860 nM. For the same compound, in data set [4], the Vd was found to be 1.7 L/kg. For the same compound, the bioavailability in data set [5] worked out at 51%. The concentration at […] in data set [7] was 1270 nM.
